Results taken from ChEMBL document CHEMBL1135768, “Design, synthesis, and SAR of tachykinin antagonists: modulation of balance in NK(1)/NK(2) receptor antagonist activity” (J Med Chem, 2002).

Experiments:
[1] = tested on: Substance-P receptor (Oryctolagus cuniculus); assay: Tested for the binding affinity towards tachykinin receptor 1 (NK1) in rabbit pulmonary artery tissue
[2] = target: T1, Substance-K receptor (Oryctolagus cuniculus) (UniProt P79218); assay: Tested for the binding affinity towards tachykinin receptor 2 (NK2) in rabbit pulmonary artery tissue
T1 sequence (whole entry): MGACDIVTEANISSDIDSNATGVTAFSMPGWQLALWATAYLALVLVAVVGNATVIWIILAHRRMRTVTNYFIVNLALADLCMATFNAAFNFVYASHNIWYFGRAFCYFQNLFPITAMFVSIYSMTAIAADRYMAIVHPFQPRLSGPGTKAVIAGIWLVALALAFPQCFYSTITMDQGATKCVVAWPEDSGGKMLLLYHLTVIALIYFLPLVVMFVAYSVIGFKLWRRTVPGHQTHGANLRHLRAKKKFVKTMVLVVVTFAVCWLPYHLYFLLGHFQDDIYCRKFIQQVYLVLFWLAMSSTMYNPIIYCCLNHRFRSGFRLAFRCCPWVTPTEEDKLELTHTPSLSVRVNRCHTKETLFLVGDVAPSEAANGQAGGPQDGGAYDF

[3] = target: Substance-P receptor (Cavia porcellus) (UniProt P30547); assay: In vivo potency as dose ratio (ED50 ratio for Tachykinin receptor 1 in presence and absence of antagonist) in guinea pig PMM after intravenous administration at a dose 10 uM/Kg
[4] = target: T2, Substance-K receptor (Cavia porcellus) (UniProt Q64077); assay: In vivo potency as dose ratio (ED50 ratio for Tachykinin receptor 2 (NK2) in presence and absence of antagonist) in guinea pig PMM after intravenous administration at a dose 10 uM/Kg
T2 sequence (whole entry): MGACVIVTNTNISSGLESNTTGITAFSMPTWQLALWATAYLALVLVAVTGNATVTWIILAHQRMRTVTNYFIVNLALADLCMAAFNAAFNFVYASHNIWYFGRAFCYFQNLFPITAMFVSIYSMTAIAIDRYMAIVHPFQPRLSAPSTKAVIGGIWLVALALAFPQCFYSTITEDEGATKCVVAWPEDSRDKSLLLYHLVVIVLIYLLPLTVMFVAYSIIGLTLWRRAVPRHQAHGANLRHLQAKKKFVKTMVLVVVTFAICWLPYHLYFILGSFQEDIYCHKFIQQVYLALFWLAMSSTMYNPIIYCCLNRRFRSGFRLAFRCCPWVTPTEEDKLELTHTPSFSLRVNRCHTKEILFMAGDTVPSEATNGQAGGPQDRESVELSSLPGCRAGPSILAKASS

[5] = target: Substance-P receptor (Cavia porcellus) (UniProt P30547); assay: In vivo potency as dose ratio (ED50 ratio for Tachykinin receptor 1 in presence and absence of antagonist) in guinea pig PMM after oral administration at a dose 30 uM/Kg
Neuromedin-K receptor = target: T3, Neuromedin-K receptor (Homo sapiens, UniProt P29371); assay: Inhibition of binding of [125I]MPNI to human Tachykinin receptor 3 (NK3) expressed in mouse erythroleukemia cells; assay type: cell-based
T3 sequence (P29371 whole entry): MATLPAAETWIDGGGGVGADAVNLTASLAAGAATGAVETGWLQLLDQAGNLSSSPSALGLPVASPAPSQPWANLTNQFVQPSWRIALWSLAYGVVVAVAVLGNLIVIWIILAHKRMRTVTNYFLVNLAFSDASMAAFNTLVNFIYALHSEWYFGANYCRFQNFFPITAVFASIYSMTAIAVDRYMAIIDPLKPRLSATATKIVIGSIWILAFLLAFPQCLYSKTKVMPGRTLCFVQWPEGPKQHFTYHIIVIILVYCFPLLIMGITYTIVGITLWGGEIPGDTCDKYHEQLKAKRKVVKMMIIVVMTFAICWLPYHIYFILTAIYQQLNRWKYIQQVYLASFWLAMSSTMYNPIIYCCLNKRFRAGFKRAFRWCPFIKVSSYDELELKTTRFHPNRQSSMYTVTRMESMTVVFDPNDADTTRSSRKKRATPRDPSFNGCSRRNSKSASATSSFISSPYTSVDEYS

[6] = target: T2, Substance-K receptor (Cavia porcellus); assay: In vivo potency as dose ratio (ED50 ratio for Tachykinin receptor 2 (NK2) in presence and absence of antagonist) in guinea pig PMM after oral administration at a dose 30 uM/Kg
[7] = Bioavailability in dog (dose 1-10 uM/kg i.v.); assay type: ADME, organism-based, Canis lupus familiaris; conditions: in vivo, iv
Method in brief: (§1)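 Compound given to rat (n = 3) or dog (n = 1) by iv bolus at 1–10 μmol/kg, or orally at 10–100 μmol/kg, as a solution in 75% poly(ethylene glycol) 400 in normal saline.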

Substance-K receptor = target: T4, Substance-K receptor (Homo sapiens, UniProt P21452); assay: Inhibition of binding of [3H]NKA to human Tachykinin receptor 2 (NK2) expressed in mouse erythroleukemia cells; assay type: cell-based
T4 sequence (P21452 whole entry): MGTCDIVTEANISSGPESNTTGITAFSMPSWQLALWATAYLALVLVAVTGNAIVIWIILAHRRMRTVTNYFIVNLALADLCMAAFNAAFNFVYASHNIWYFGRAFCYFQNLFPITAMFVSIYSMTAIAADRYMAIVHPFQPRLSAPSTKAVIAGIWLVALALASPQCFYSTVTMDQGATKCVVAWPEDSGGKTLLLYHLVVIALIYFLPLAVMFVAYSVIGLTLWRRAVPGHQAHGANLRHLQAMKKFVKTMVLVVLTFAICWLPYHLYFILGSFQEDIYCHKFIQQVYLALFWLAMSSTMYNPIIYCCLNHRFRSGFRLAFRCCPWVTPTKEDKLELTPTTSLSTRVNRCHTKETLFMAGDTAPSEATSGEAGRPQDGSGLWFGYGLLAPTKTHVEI

Substance-P receptor = Substance-P receptor (Homo sapiens, UniProt P25103); assay: Inhibition of binding of [3H]SP to Tachykinin receptor 1 of human tachykinin receptor expressed in mouse erythroleukemia cells; assay type: cell-based
[8] = target: Substance-P receptor (Cavia porcellus) (UniProt P30547); assay: In vivo binding affinity towards Tachykinin receptor 1 after oral administration in presence of agonist ASMSP in guinea pig pulmonary tissue in lung plasma extravation assay; assay type: organism-based
Method in brief: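 Guinea pig lung plasma extravasation model. Antagonist dosed orally; NK1-selective agonist ASMSP challenge 2 h postdose. Single ED50 calculated from dose response in three to six animals per dose over 4–5 dose levels, doses staggered across several days.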

[9] = Bioavailability in rat (dose 1-10 uM/kg i.v.); assay type: ADME, organism-based; conditions: in vivo, iv
Method in brief: as §1

Chain of Substance-P receptor (Cavia porcellus) (P30547 whole entry): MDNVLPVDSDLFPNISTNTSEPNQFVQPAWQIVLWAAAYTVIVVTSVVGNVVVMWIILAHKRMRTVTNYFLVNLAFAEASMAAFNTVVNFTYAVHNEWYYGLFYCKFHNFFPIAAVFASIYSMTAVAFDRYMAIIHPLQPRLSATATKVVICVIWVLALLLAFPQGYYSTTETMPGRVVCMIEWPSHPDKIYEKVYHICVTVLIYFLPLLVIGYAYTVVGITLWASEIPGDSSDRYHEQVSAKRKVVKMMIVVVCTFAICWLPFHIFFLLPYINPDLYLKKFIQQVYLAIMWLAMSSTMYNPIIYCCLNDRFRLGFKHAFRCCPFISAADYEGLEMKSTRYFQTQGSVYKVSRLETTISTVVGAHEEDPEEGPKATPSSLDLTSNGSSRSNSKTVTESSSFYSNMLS
Chain of Substance-P receptor (P25103 whole entry): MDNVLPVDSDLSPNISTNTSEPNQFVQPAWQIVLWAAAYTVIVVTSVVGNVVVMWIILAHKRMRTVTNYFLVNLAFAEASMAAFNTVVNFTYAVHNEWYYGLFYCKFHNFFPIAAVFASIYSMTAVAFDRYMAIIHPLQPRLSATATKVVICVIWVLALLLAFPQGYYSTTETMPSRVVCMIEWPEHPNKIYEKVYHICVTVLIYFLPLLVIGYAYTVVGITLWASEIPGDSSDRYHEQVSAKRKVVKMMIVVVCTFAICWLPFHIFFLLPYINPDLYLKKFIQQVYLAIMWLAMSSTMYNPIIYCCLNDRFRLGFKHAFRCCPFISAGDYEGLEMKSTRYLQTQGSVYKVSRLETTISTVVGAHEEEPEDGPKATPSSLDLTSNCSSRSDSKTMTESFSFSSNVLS

Row | pKB [1] | pKB [2] | SMILES | other results
1 | 8.26 | 8.34 | CN(C[C@@H](CCN1CCC(c2cc(F)ccc2[S+](C)[O-])CC1)c1ccc(Cl)c(Cl)c1)C(=O)c1cc(C#N)cc2ccccc12 (mixture of isomers) | 
2 | 7 | 7.97 | COc1ccc2c(C(=O)N(C)C[C@@H](CCN3CCC(c4ccccc4[S@+](C)[O-])CC3)c3ccc(Cl)c(Cl)c3)cc(C#N)cc2c1 | 
3 | 8.53 | 6.92 | CN(C[C@@H](CCN1CCC(c2ccc(C(N)=O)cc2[S+](C)[O-])CC1)c1ccc(Cl)c(Cl)c1)C(=O)c1cc(C#N)cc2ccccc12 (mixture of isomers) | 
4 | 7.92 | 6.84 | COC(=O)c1ccc(C2CCN(CC[C@H](CN(C)C(=O)c3cc(C#N)cc4ccccc34)c3ccc(Cl)c(Cl)c3)CC2)c([S+](C)[O-])c1 (mixture of isomers) | 
5 | 8 | 8.12 | CN(C[C@@H](CCN1CCC(c2ccc(Br)cc2[S@+](C)[O-])CC1)c1ccc(Cl)c(Cl)c1)C(=O)c1cc(C#N)cc2ccccc12 | dose ratio [3]: 11; dose ratio [4]: 30
6 | 8.46 | 8.55 | CN(C[C@@H](CCN1CCC(c2cc(Br)ccc2[S+](C)[O-])CC1)c1ccc(Cl)c(Cl)c1)C(=O)c1cc(C#N)cc2ccccc12 (mixture of isomers) | 
7 |  | 8.48 | CN(C[C@@H](CCN1CCC(c2ccccc2[S+](C)[O-])CC1)c1ccc(Cl)c(Cl)c1)C(=O)c1cc(C#N)cc2ccccc12 (mixture of isomers) | 
8 | 8.85 | < 7 | COC(=O)c1ccc(C2CCN(CC[C@H](CN(C)C(=O)c3c(OC)c(C#N)cc4ccccc34)c3ccc(Cl)c(Cl)c3)CC2)c([S+](C)[O-])c1 (some centres not stated) | 
9 | 8.01 | 8.38 | CN(C[C@@H](CCN1CCC(c2ccc(F)cc2[S@+](C)[O-])CC1)c1ccc(Cl)c(Cl)c1)C(=O)c1cc(C#N)cc2ccccc12 | dose ratio [5]: 4; dose ratio [3]: 126; dose ratio [6]: 5; dose ratio [4]: 153
10 | 7.33 | 8.27 | CN(C[C@@H](CCN1CCC(c2ccc([S+](C)[O-])cc2[S+](C)[O-])CC1)c1ccc(Cl)c(Cl)c1)C(=O)c1cc(C#N)cc2ccccc12 (mixture of isomers) | 
11 | 7.25 | 6.83 | CN(C[C@@H](CCN1CCC(c2c(F)cccc2[S+](C)[O-])CC1)c1ccc(Cl)c(Cl)c1)C(=O)c1cc(C#N)cc2ccccc12 (some centres not stated) | 
12 | 8.93 | 8.34 | CN(C[C@@H](CCN1CCC(c2ccc(O)cc2[S+](C)[O-])CC1)c1ccc(Cl)c(Cl)c1)C(=O)c1cc(C#N)cc2ccccc12 (mixture of isomers) | 
13 | 8.02 | 7.31 | CN(C[C@@H](CCN1CCC(c2ccccc2[S@+](C)[O-])CC1)c1ccc(Cl)c(Cl)c1)C(=O)c1cc(C#N)cc2cc(O)ccc12 | 
14 | 7.87 | 6.38 | CN(C[C@@H](CCN1CCC(c2ccc(C(=O)O)cc2[S+](C)[O-])CC1)c1ccc(Cl)c(Cl)c1)C(=O)c1cc(C#N)cc2ccccc12 (mixture of isomers) | 

Second part, the compound before the results:

Row | SMILES | pKB [1] | pKB [2] | other results
15 | CN(C[C@@H](CCN1CCC(c2ccccc2[S@+](C)[O-])CC1)c1ccc(Cl)c(Cl)c1)C(=O)c1cc(C#N)c(F)c2ccccc12 | 6.75 | 6.2 | 
16 | COc1c(C#N)cc2ccccc2c1C(=O)N(C)C[C@@H](CCN1CCC(C(=O)N(C)C)(N2CCCCC2=O)CC1)c1ccc(Cl)c(Cl)c1 | 7.88 | 7.7 | 
17 | COc1c(C#N)cc2ccccc2c1C(=O)N(C)C[C@@H](CCN1CCC(c2ccccc2[S@+](C)[O-])CC1)c1ccc(Cl)c(Cl)c1 |  |  | dose ratio [5]: 610; Ki (Neuromedin-K receptor): 220 nM; dose ratio [6]: 2; bioavailability [7]: 51%; dose ratio [4]: 14; Ki (Substance-K receptor): 67 nM; Ki (Substance-P receptor): 0.17 nM; ED50 [8]: 0.07 µmol/kg; bioavailability [9]: 12%
18 | COc1c(C#N)cc2ccccc2c1C(=O)N(C)C[C@@H](CCN1CCC(N2CCCNC2=O)CC1)c1ccc(Cl)c(Cl)c1 | 8.45 | 7.92 | 
19 | CNC(=O)C1(N2CCOCC2=O)CCN(CC[C@H](CN(C)C(=O)c2c(OC)c(C#N)cc3ccccc23)c2ccc(Cl)c(Cl)c2)CC1 | 8.55 | 7.79 | 
20 | CN(C[C@@H](CCN1CCC(c2ccccc2[S@+](C)[O-])CC1)c1ccc(Cl)c(Cl)c1)C(=O)c1cc(C#N)cc2cc(C#N)ccc12 | 7.77 | 6.42 | 
21 | CN(C[C@@H](CCN1CCC(N2CCCNC2=O)CC1)c1ccc(Cl)c(Cl)c1)C(=O)c1cc(C#N)cc2ccccc12 | 8.18 | 7.86 | 
22 | CCN1C(=O)c2ccccc2[C@H]1[C@@H](CCN1CCC(c2ccccc2[S@+](C)[O-])CC1)c1ccc(Cl)c(Cl)c1 |  |  | Ki (Neuromedin-K receptor): 9190 nM; Ki (Substance-K receptor): 0.92 nM
23 | CN(C[C@@H](CCN1CCC(c2ccccc2[S@+](C)[O-])CC1)c1ccc(Cl)c(Cl)c1)C(=O)c1cc(C#N)c(Br)c2ccccc12 | 7.78 | 6.99 | 
24 | CNC(=O)C1(N2CCOCC2=O)CCN(CC[C@H](CN(C)C(=O)c2cc(C#N)cc3ccccc23)c2ccc(Cl)c(Cl)c2)CC1 | 7.51 | 7.81 | 
25 | CNC(=O)C1(N2CCCCC2=O)CCN(CC[C@H](CN(C)C(=O)c2cc(C#N)cc3ccccc23)c2ccc(Cl)c(Cl)c2)CC1 | 7.33 | 8.44 | 
26 | CNC(=O)C1(N2CCCNC2=O)CCN(CC[C@H](CN(C)C(=O)c2c(OC)c(C#N)cc3ccccc23)c2ccc(Cl)c(Cl)c2)CC1 | 8.14 | 8.11 | 
27 | CN(C[C@@H](CCN1CCC(c2ccccc2[S@+](C)[O-])CC1)c1ccc(Cl)c(Cl)c1)C(=O)c1cc(C#N)c(C#N)c2ccccc12 | 7.76 | 7.65 | 
28 | CN(C)C(=O)C1(N2CCCCC2=O)CCN(CC[C@H](CN(C)C(=O)c2cc(C#N)cc3ccccc23)c2ccc(Cl)c(Cl)c2)CC1 | 7.36 | 8.52 | 
29 | Cc1c(C#N)cc(C(=O)N(C)C[C@@H](CCN2CCC(c3ccccc3[S@+](C)[O-])CC2)c2ccc(Cl)c(Cl)c2)c2ccccc12 | 8.53 | 7.8 | 
30 | CNC(=O)C1(N2CCCNC2=O)CCN(CC[C@H](CN(C)C(=O)c2cc(C#N)cc3ccccc23)c2ccc(Cl)c(Cl)c2)CC1 | 7.6 | 8.22 | 
